Experimental data as given in article PMC7468319 (Acta Pharmacologica Sinica, 2019).

What was measured:
panel of 35 kinases = assay: Kinase selectivity profile, panel of 35 kinases; format: biochemical; conditions: 1000 nM
How it was run: (§1)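 ELISA-based kinase activity assay using commercially sourced recombinant kinases, with absorbance read at 490 nm. Each test compound was profiled at 1000 nM against a panel of 35 kinases, and percent inhibition was determined for each kinase.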

EGFR [1] = molecular target: T1, EGFR (Homo sapiens, UniProt P00533); assay: Kinase selectivity ELISA at 1000 nM, EGFR; format: biochemical
T1 sequence (P00533 25-1210): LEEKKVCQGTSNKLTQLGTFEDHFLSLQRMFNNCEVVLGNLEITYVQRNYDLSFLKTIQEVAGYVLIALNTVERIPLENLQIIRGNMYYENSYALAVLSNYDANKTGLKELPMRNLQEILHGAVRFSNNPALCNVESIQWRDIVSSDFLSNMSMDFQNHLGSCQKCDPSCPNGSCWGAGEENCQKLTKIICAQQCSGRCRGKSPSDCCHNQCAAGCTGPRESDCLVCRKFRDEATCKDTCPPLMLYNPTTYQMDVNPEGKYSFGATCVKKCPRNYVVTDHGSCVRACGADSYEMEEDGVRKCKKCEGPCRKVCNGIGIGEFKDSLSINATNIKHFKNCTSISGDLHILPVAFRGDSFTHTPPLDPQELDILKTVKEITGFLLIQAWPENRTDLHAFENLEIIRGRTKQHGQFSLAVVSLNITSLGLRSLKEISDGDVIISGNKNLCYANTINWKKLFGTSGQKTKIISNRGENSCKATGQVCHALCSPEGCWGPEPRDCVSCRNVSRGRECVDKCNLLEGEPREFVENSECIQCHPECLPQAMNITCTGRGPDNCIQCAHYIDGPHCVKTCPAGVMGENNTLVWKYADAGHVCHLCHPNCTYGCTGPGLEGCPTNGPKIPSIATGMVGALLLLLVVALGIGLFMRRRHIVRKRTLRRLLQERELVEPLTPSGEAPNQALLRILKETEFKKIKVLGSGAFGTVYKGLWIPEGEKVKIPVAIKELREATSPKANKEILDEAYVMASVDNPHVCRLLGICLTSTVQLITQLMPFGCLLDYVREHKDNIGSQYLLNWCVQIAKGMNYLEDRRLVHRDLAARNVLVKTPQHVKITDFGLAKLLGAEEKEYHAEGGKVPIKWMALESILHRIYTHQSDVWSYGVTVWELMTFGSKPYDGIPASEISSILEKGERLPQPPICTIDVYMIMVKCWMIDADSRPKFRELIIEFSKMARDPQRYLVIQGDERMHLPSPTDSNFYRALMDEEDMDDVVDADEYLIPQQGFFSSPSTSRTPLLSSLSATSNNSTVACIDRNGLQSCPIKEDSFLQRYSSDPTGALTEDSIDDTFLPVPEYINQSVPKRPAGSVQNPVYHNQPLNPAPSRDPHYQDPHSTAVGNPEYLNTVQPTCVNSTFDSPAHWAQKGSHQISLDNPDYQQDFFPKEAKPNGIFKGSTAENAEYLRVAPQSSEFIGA
How it was run: as §1

[2] = system: Rb, phosphorylated Rb, and cyclin D1; assay: Western blot of G1 phase related proteins; format: cell-based, human; conditions: TMD8, 48 h
PARP and caspase 3 = assay: Western blot of cleaved PARP and cleaved caspase 3; format: cell-based, human; conditions: TMD8, Western blot
ITK = molecular target: T2, ITK (Homo sapiens, UniProt Q08881); assay: Kinase selectivity ELISA at 1000 nM, ITK; format: biochemical
T2 sequence (Q08881 1-620): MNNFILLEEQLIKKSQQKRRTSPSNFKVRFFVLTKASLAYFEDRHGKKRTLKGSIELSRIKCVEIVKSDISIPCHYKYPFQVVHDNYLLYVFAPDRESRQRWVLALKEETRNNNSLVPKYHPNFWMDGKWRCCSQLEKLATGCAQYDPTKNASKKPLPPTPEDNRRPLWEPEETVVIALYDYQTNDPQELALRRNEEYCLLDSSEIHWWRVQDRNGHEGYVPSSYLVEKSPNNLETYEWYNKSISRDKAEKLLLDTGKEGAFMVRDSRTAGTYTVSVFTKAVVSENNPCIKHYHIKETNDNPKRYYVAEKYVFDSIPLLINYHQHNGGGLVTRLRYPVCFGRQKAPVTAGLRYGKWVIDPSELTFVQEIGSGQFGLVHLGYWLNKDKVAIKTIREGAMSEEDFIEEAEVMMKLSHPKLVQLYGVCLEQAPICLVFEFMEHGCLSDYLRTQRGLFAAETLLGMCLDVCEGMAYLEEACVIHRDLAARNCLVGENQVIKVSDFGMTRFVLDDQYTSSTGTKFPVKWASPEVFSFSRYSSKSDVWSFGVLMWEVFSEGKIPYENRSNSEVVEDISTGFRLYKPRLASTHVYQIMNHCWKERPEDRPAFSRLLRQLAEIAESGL
How it was run: as §1

ErbB2 = ErbB2 (Homo sapiens, UniProt P04626); assay: Kinase selectivity ELISA at 1000 nM, ErbB2; format: biochemical
Chain of ErbB2 (P04626 23-1255): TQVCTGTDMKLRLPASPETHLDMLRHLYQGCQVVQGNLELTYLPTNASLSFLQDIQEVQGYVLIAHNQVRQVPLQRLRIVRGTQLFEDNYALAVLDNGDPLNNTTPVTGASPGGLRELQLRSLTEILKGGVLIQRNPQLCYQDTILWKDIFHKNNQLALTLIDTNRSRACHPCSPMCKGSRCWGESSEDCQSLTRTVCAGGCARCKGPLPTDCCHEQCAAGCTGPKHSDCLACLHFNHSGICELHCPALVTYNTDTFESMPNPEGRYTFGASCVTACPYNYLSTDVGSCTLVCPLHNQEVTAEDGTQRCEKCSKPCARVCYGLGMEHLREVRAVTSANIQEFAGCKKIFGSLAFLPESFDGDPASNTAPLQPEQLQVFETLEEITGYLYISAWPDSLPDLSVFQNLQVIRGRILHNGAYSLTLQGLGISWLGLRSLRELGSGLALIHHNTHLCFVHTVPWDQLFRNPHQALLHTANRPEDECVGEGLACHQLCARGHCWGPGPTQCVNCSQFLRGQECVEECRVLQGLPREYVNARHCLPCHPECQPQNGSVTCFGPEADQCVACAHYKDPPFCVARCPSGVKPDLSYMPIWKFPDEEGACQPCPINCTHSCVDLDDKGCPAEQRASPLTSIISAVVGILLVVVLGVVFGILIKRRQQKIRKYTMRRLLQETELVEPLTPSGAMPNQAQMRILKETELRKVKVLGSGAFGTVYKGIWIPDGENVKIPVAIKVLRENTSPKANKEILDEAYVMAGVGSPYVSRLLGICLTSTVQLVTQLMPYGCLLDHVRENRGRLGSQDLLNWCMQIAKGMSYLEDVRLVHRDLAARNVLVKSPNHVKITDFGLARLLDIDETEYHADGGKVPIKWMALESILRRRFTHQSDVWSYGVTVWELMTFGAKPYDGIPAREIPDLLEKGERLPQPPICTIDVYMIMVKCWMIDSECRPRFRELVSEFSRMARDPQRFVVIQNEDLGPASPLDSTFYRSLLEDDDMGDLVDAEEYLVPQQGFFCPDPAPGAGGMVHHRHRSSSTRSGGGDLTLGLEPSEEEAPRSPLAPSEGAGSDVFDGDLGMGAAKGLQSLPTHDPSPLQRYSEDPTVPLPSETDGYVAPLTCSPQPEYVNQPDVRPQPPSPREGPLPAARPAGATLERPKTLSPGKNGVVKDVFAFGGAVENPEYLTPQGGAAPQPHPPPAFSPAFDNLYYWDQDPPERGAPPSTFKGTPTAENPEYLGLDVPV
How it was run: as §1

BTK [3] = assay: Western blot, phosphorylation of BTK at Tyr223 in TMD8 cells; format: cell-based, human; conditions: Tyr223, 4 h
EGFR [4] = molecular target: T1, EGFR; conditions: read-out: IC50 against EGFR; in vitro enzymatic activity; cited from earlier work
TMD8 cells = assay: Annexin V-FITC apoptosis analysis by flow cytometry; format: cell-based, human; conditions: TMD8, 72 h, untreated control 12.77%
ErbB4 = ErbB4 (Homo sapiens, UniProt Q15303); assay: Kinase selectivity ELISA at 1000 nM, ErbB4; format: biochemical
How it was run: as §1

BTK [5] = molecular target: BTK (Homo sapiens, UniProt Q06187); format: biochemical
Chain of BTK (Homo sapiens, UniProt Q06187) (Q06187 whole entry): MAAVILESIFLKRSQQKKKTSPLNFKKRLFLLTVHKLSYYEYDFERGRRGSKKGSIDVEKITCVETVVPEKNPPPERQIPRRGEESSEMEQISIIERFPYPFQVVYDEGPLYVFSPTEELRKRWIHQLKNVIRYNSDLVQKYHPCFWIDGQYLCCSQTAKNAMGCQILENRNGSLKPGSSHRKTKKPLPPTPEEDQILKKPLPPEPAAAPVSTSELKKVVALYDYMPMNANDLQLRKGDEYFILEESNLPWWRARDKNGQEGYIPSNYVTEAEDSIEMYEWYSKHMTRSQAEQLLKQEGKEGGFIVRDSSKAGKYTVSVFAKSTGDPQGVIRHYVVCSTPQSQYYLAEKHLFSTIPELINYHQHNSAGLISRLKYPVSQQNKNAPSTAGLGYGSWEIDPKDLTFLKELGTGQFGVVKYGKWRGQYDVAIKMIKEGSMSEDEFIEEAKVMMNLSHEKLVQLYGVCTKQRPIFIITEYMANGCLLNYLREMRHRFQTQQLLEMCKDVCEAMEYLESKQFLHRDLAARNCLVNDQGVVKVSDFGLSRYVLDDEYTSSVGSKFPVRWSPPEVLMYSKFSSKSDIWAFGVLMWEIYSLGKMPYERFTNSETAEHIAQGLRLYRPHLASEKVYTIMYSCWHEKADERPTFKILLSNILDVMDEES

inhibition of the other kinases tested (panel of 35 kinases)	number of kinases with greater than 50% inhibition (panel of 35 kinases)	inhibition of EGFR (EGFR [1])	inhibition of ITK (ITK)	inhibition of ErbB2 (ErbB2)	inhibition of ErbB4 (ErbB4)	selectivity for BTK than for EGFR (BTK [5]; IC50 EGFR vs IC50 BTK)	IC50 (BTK [5]; read-out: IC50 against BTK, ELISA-based kinase assay) [nM]	Structure (SMILES)	levels of Rb, phosphorylated Rb, and cyclin D1 proteins [2]	cleavage of PARP and caspase 3 proteins (PARP and caspase 3)	phosphorylation of BTK in TMD8 cells (BTK [3])	IC50 (EGFR [4]) [nM]	apoptosis rate (TMD8 cells; 10 nM) [%]	apoptosis rate (TMD8 cells; 100 nM) [%]	apoptosis rate (TMD8 cells; 1000 nM) [%]
did not appreciably inhibit	seven	greater than 50%	greater than 50%	greater than 50%	greater than 50%	greater than 6 fold	7	C=CC(=O)Nc1cccc(N2C(=O)OC(C)c3cnc(Nc4ccc(N5CCN(C)CC5)cc4OC)nc32)c1 (centres unmarked) [Compound 2, N-(3-(7-((2-methoxy-4-(4-methylpiperazin-1-yl)phenyl)amino)-4-methyl-2-oxo-2H-pyrimido[4,5-d][1,3]oxazin-1(4H)-yl)phenyl)acrylamide]	reduction	increased in a dose-dependent manner	effectively suppressed	47.4	44.46	57.95	69.46
–	–	–	–	–	–	–	–	C=CC(=O)N1CCC[C@@H](n2nc(-c3ccc(Oc4ccccc4)cc3)c3c(N)ncnc32)C1 [ibrutinib]	–	–	effectively suppressed	–	–	–	–
–	–	–	–	–	–	–	–	CC#CC(=O)N1CCC[C@H]1c1nc(-c2ccc(C(=O)Nc3ccccn3)cc2)c2c(N)nccn12 [ACP-196, acalabrutinib]	–	–	effectively suppressed	–	–	–	–
